Bioassay records deposited in PubChem BioAssay by SRMLSC.
An excerpt weighted towards active compounds, which were near 6.6% of everything screened.
PostGolgi yeast: growth inhibition of a yeast mutant, post-Golgi transport screen; post-Golgi transport phenotypic cell assay; inhibition, % at 10 µM; hit rate 0.9% among 98,000; AID 739;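 further: yeast cells grown in 1536-well plates; yeast grown about 18 h at 30C before absorbance read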
Ecoli tolC: blocks growth of E. coli BW25113 tolC mutant; OD615; growth inhibition, % at 10 µM (by protocol); hit rate 2.2% among 65,000; AID 573;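 active means growth inhibition at or above a cutoff equal to the mean over every tested compound plus 3 SD, cut at about 60% in these data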;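 further: growth measured after 20 h incubation at 37 °C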
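Test system: tolC-deleted E. coli BW25113 | Medium: LB with kanamycin 50 µg/mL | Compound dosing: Single concentration, 10 µM final per compound | Schedule: 37 °C, 20 h exposure | Measured by: OD at 615 nm | Evaluation: Percent growth inhibition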
HER2 expr 66K: inhibitors of human Her2 kinase expression | P04626 | SKBR-3 HER2 protein level, AlphaScreen, 18-24 h; stronger effect = lower value | HER2 level % of control, % at 10 µM | hit rate 0.69% among 65,000;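 active means HER2 level under 5% of the carrier-only control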;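 further: 100% = DMSO carrier and 0% = 500 nM PU-H71 HSP90 inhibitor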
Ecoli WT expand: growth inhibitors of E. coli BW25113 wild type; OD600 absorbance; growth inhibition, % at 100 µM; hit rate 0.15% among 98,000; AID 710;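 active means growth inhibition above about 50% at one test dose, limit read from the data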;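 further: growth measured after 20 h incubation at 37 °C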
PostGolgi ctrl: growth of the yeast control strain, post-Golgi counter-screen; efflux-deficient yeast background strain, growth absorbance A615, 16 h; inhibition, % at 10 µM; hit rate 5% among 98,000; AID 738
An asterisk follows results filed as active; . = no result shown. Unless noted, no stated cut-off is given here; in the data, active means inhibition above about 30%; inactive means the rest.

SMILES	PostGolgi yeast	Ecoli tolC	HER2 expr 66K	Ecoli WT expand	PostGolgi ctrl
Cc1nc(CSc2ccc(Cl)cc2)cc(NCc2ccccc2)n1	6	.	.	-4	26
COc1ccc(Cl)cc1NC(=O)CN(C(=O)c1ccco1)C1CCCCC1	-1	12	87	0	41*
Cc1cc(C(=O)CN2C(=O)NC(Cc3c[nH]c4ccccc34)C2=O)c(C)n1C (configuration not stated)	4	-2	77	-7	-3
Cc1ccc(Nc2nc(-c3c(C)nc4ncccn34)cs2)cc1	-12	.	.	5	20
COC(=O)C(C)N(C(=O)c1cccc2ccccc12)c1c(C)cccc1C (configuration not stated)	10	.	.	-9	36*
Cc1noc(C)c1CSc1nc2sc3c(c2c(=O)n1C)CCCC3	0	.	.	-5	40*
Cc1cc(/C=N/n2cnnc2)c(C)n1-c1ccc(Cl)cc1Cl	2	32	71	12	37*
COc1ccc(OCCCC(=O)N2CCCc3ccccc32)cc1	-6	32	94	4	34*
O=S1(=O)C=C(Oc2ccc3ccccc3c2)c2ccccc21	-7	.	.	-9	34*
COC(=O)c1sc(OC)cc1OCc1ccc(C)cc1	-5	.	.	-12	10
CCOC(=O)C1=C(CC)Nc2ccccc2N=C1NC(=O)Nc1ccccc1OC	8	-8	83	-3	37*
CCCC(=O)c1c(NC(C)C)cc(C)oc1=O	4	-4	95	-3	4
CCOC(=O)N1CCC(N2Cc3cccc(C(=O)Nc4ccc(F)cc4)c3C2=O)CC1	-6	.	.	-6	9
COc1ccc(Cc2nnc(SCC(=O)N3CCN(c4ccccc4)CC3)o2)cc1	4	-9	102	-9	36*
CCOC(=O)CSc1nc(C(C)C)nc2ccccc12	-6	.	.	8	10
c1ccc(N2CCN(c3nc4ccccc4n4cnnc34)CC2)cc1	6	.	.	-10	23
Cc1noc(C)c1COC(=O)c1cc2c3ccccc3n(C)c2s1	-7	29	74	-24	37*
CC(C)n1c(-c2ccco2)csc1=Nc1cccnc1	-3	16	95	16	26
N=c1n(CC(=O)O)c2ccccc2n1Cc1ccccc1Cl	0	-23	93	-2	3
O=C1CSC(=Nc2cc(Cl)ccc2Cl)N1	0	-3	71	-7	14
O=C(NCCc1csc(-c2cccnc2)n1)c1ccc(Br)o1	-4	2	93	-4	1
COc1cc(S(=O)(=O)NC(C)C)ccc1Cl	1	.	.	-2	6
CCCCCC(=O)N1CC2(CC)CN(C(=O)CCCCC)CC(CC)(C1)C2=O	.	2	98	.	.
COc1ccc2c(=O)c(-c3cnn(-c4ccccc4)c3)c(C)oc2c1	34*	.	.	6	10
CCOc1ccc(C2CC(c3ccc(F)cc3)n3ncnc3N2)cc1 (configuration not stated)	.	12	98	.	.
SMILES	PostGolgi yeast	Ecoli tolC	HER2 expr 66K	Ecoli WT expand	PostGolgi ctrl
CC(=O)Nc1cccc(C(=O)OC(C(=O)c2ccc(C)cc2)c2ccccc2)c1 (configuration not stated)	-11	.	.	-8	33*
COC(=O)CS(=O)(=O)c1nnc([C@H](Cc2ccccc2)NC(=O)OC(C)(C)C)o1	6	-6	-17*	-1	3
COc1ccc(CNC(=O)c2cc(-c3ccccc3OC)on2)cc1	1	69*	83	-2	16
COc1cc(-c2noc(CCCC(=O)NC3CCCCC3)n2)cc(OC)c1OC	3	.	.	9	10
COCCOC(=O)C1=C(C)N=C2SCCC(=O)N2C1c1cc(Br)ccc1OC (configuration not stated)	.	-11	89	.	.
Cc1cnc(NC(=O)CSc2ncc(-c3ccccc3)n2Cc2ccco2)s1	5	10	43	2	13
O=C(NCc1ccco1)c1nnc(Cc2ccc(Cl)cc2)o1	2	.	.	-6	13
C=CCOC(=O)C1=C(C)NC(=O)NC1C1CC=CCC1 (configuration not stated)	2	1	76	1	0
O=C1CC(c2ccc(F)cc2)Sc2ccccc2N1 (configuration not stated)	-3	8	111	3	12
O=C(Nc1cccc(Cl)c1)c1ccc(-n2cncn2)c([N+](=O)[O-])c1	-3	.	.	19	1
C=CCSc1nnc(-c2ccncc2)n1-c1ccc(OCC)cc1	5	12	106	0	31*
O=C(c1ccccc1)N1CCN(S(=O)(=O)N2CCCCC2)CC1	-6	-9	93	6	44*
Cc1nn(-c2ccccc2)c(C)c1/C=N\NS(=O)(=O)c1ccc(Cl)cc1	-5	.	.	8	3
CCn1cc(C(=O)OC(C)C(=O)Nc2c(C)n(C)n(-c3ccccc3)c2=O)c(=O)c2ccc(C)nc21 (configuration not stated)	9	99*	97	26	0
CC1CCN(S(=O)(=O)c2ccc(NC(=O)CN3CCN(c4ccccc4)CC3)cc2)CC1	-8	-8	49	-4	2
COc1ccc(OCC(O)CNc2ccc(Br)cc2)cc1 (configuration not stated)	6	73*	84	31	18
Cc1[nH]nc2c1C(=O)CC(C)(C)C2	2	4	87	-1	5
COc1ccc(N2C(=O)C3CCCN3C2c2ccccc2F)cc1 (configuration not stated)	4	-12	92	5	0
CC(C)=CCCC(C)NC(=O)NC1CCCCC1 (configuration not stated)	.	7	104	.	.
N/C(Cc1ccc(Cl)cc1)=N\OC(=O)c1ccc2ccccc2c1	21	.	.	-2	81*
Cc1ccc(C)c(NS(=O)(=O)c2cc(C(=O)NCCSC3CCCCC3)ccc2C)c1	-3	.	.	-8	41*
O=C(/C(=C/c1ccc(Cl)cc1)c1nc2ccccc2[nH]1)c1ccccc1	62*	.	.	2	102*
CCOc1ccc(NC(=O)CCn2c(=O)[nH]c3ccsc3c2=O)cc1	0	.	.	-12	3
O=C(CCN1C(=O)c2ccccc2C1=O)Nc1ccc2c(c1)OCCO2	-7	-9	96	-3	35*
Cc1cccc2cc(CN(CC3CCCO3)S(=O)(=O)c3ccccc3)c3nnnn3c12 (configuration not stated)	.	-14	101	.	.
Cc1ccc(-n2nc(C(=O)N3CCOCC3)cc2-c2ccc(Cl)cc2)cc1	14	.	.	-1	41*
CC(C)(C)NC(=O)CN(C(=O)CS(=O)CC(=O)Nc1ccc(F)cc1)c1ccc(Cl)cc1 (configuration not stated)	5	2	98	6	-6
CCCCCCCC(=O)N/N=C/c1ccc(Br)cc1	-1	.	.	7	13
Cc1occc1C(=O)Nc1cc(C(F)(F)F)ccc1Cl	0	-6	29	6	2
